A selection: hits, their analogues and other compounds. The true share with any hit is near 2.5%.
SENP1 inh – SENP1 (human) catalytic domain inhibition; inhibition, % at 10 µM; AID 624204; Q9P0U3; 0.21% of 360,000 active; recombinant SENP1 catalytic domain, CyPet-SUMO1-YPet FRET cleavage;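 active means inhibition at least 30% at 10 µM, raw YFP signal under a set limit, fluorescence ratio 0.5 to 1.5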
Target sequence (Q9P0U3 419-644 limits assumed): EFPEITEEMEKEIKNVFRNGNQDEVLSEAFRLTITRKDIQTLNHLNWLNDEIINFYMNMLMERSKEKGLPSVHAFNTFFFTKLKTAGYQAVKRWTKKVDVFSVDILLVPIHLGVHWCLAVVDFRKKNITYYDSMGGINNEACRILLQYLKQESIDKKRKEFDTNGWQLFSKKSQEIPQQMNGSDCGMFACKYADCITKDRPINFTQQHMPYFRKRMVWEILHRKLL
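material = recombinant human SENP1 catalytic domain, His6-tagged | quantity = 20 pM enzyme | reagent = 25 nM SUMO1 FRET substrate | compound dosing = 10 µM single point, 0.5% DMSO | timing = 50 min enzyme reaction, room temperature, light-protected | detection = FRET, CFP and YFP emission | control set = no-enzyme low, enzyme-DMSO high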
ABHD5-PLIN5 inh – blocks binding of human ABHD5 to perilipin-5; AID 602281; inhibition, % at 4 µM; Split G. princeps luciferase complementation, luminescence, 4 h; 0.78% of 360,000 active;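 active means inhibition above the mean inhibition across every tested compound plus 3 SD, cut at about 22% in these data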
GRK2 aptamer HTS – inhibitors of human GRK2 displacing RNA aptamer; 0.59% of 330,000 active; bead flow cytometry, FAM-aptamer displacement from GRK2; AID 488847; inhibition of aptamer binding, % at 10 µM; P25098;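 active means inhibition of aptamer binding above 40%, roughly 3 SD of noise, on plates passing a quality check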;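 further: median bead fluorescence of bound FAM aptamer so fluorescent compounds give negative values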
NadD inh – blocks S. aureus nicotinate mononucleotide adenylyltransferase. purified NadD enzyme, colorimetric absorbance read-out. inhibition, % at 20 µM. 0.78% of 360,000 active. AID 602399; in the data active means inhibition above about 26%
Beta2AR agonist – human beta-2 adrenergic receptor agonism by FAP | P07550 | Am2.2-beta2AR cells, FAP receptor internalization, flow cytometry | response, % (no concentration beside the values) | 0.43% of 340,000 active | AID 504454;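 active means response above a set limit, near 3 SD of response in nonfluorescent compounds, cut at about 42% in these data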
Target sequence (P07550 whole entry, looked up): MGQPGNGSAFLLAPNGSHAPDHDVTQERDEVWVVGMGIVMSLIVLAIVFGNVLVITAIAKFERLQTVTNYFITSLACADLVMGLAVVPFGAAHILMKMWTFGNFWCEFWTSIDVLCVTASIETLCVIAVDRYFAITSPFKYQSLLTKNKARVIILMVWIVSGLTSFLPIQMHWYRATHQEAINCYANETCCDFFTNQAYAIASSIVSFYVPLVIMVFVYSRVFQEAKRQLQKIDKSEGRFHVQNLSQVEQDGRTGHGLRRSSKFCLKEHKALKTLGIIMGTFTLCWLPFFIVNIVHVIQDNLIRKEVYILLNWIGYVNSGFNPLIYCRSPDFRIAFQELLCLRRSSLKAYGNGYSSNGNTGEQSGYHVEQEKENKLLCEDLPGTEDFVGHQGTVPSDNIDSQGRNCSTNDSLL
NadD inh conf – NadD (S. aureus) inhibition, single concentration confirmation; 13% of 2,000 active; purified S. aureus NadD, colorimetric enzyme assay; shares compounds with NadD inh; inhibition, % at 20 µM; in the data active means inhibition mostly above about 42%, no sharp cut-off; inactive means mostly below about 42%
A number is an active result; . = inactive; / = no result given.

SMILES	SENP1 inh	ABHD5-PLIN5 inh	GRK2 aptamer HTS	NadD inh	Beta2AR agonist	NadD inh conf
O=C(NCCCN1CCCC1=O)c1cc2nc(-c3ccco3)cc(C(F)(F)F)n2n1	.	.	.	.	.	/
CC(C)(O)c1ccccc1CC[C@@H](SCC1(CC(=O)O)CC1)c1cccc(/C=C/c2ccc3ccc(Cl)cc3n2)c1	.	.	.	51	.	56
O=C(CSc1nnc(CNc2ccc(F)cc2)n1Cc1ccco1)N1CCOCC1	.	.	.	.	.	/
Cc1ccc(-c2nn(-c3ccccc3)cc2/C=N/n2c(-c3cccs3)n[nH]c2=S)cc1	.	.	.	41	.	.
CCCCC1=CC2=CC(=O)C(C)(OC(=O)CC)C(=O)C2=CO1 (stereo not drawn)	.	.	.	33	.	45
Cc1cc(-c2csc(N)n2)c(C)n1C	.	.	.	75	.	.
CC(=O)c1c[nH]c(C(=O)Nc2ccc(N3CCCCCC3)cc2)c1	.	.	.	.	.	/
O=S(=O)(O)c1cc(O)c2ccc(Nc3ccccc3)cc2c1	.	.	/	33	.	66
O=S(=O)(Nc1nccs1)c1ccc(Nc2nnc(-c3ccccc3)c3ccccc23)cc1	.	.	.	64	.	62
O=c1[nH]c(=O)n(-c2cc(Br)c(O)c(Br)c2)cc1Br	.	.	/	.	.	/
Cn1cnc2ncnc(Oc3ccc(Br)cc3)c21	.	.	/	.	.	/
Cc1noc(C)c1COc1ccccc1C(=O)N(C)Cc1ccco1	.	.	.	.	.	/
O=Cc1ccc(-c2cccc([N+](=O)[O-])c2)o1	.	.	.	.	.	/
Cc1ccc(-c2nc3ccccc3[nH]2)cc1NC(=O)c1sc2cc(Cl)ccc2c1Cl	.	.	.	29	.	.
COc1ccccc1-c1cc(C(=O)N/N=C/C=C/c2ccccc2[N+](=O)[O-])c2ccccc2n1	.	.	.	38	.	.
Cc1ccc(S(=O)(=O)N(C(=O)c2ccncc2)c2ccc3oc4c(c3c2)CCCC4)cc1[N+](=O)[O-]	.	.	.	35	.	.
Cc1cc(S(=O)(=O)N2CCCC2)ccc1OCC(=O)NC1CCCC1	.	.	.	.	.	/
Cn1cc(C(=O)c2ccc(Cl)cc2Cl)cc1C(=O)N/N=C(\N)COc1ccc(Cl)cc1	.	.	.	32	90	.
COc1ccc(NS(=O)(=O)c2ccc(O)c(NC(=O)c3cc4c(C)nn(-c5ccc(F)cc5)c4s3)c2)cc1	.	.	.	47	.	.
CCCCCCn1cc(CN2CC(N3CCCCC3)CS2(=O)=O)nn1 (stereo not drawn)	.	.	/	.	/	/
O=C(N[C@H]1C/C=C\C[C@@H](CC(=O)N(CCO)Cc2ccccc2)C(=O)N[C@H](Cc2c[nH]c3ccccc23)COC1=O)OCC1c2ccccc2-c2ccccc21	.	.	.	36	.	.
CCOc1ccc2oc(C(=O)OCC(=O)N(CC(C)C)c3c(N)n(Cc4ccccc4)c(=O)[nH]c3=O)c(C)c2c1	.	.	/	40	.	.
CCOc1ccc(NC(=S)Nc2ccc3nsnc3c2)cc1	.	.	.	.	.	/
COc1ccc(/C=C(\NC(=O)c2ccco2)C(=O)N2CCOCC2)cc1	.	.	.	.	.	/
C[C@@H]1CN([C@H](C)CO)S(=O)(=O)c2ccc(Br)cc2O[C@H]1CN(C)C(=O)C1CCCCC1	.	.	/	.	/	/
SMILES	SENP1 inh	ABHD5-PLIN5 inh	GRK2 aptamer HTS	NadD inh	Beta2AR agonist	NadD inh conf
O=C(NCc1ccc(F)cc1)c1cc(C2CCCN(C(=O)CCCc3ccccc3)C2)on1 (stereo not drawn)	.	.	/	.	/	/
CCc1ccc2c(c1)/C(=N/N(C)C(=S)NC)C(=O)N2	.	.	.	.	.	/
COc1cc(NS(=O)(=O)c2ccc(NC(=S)NC(=O)c3sc4cc(F)ccc4c3Cl)cc2)nc(OC)n1	.	.	.	35	.	.
O=[N+]([O-])c1cccc(-c2cc3ccccc3[nH]2)c1	.	.	.	.	.	/
CCOc1ccc(S(=O)(=O)Nc2nc3ccccc3nc2-n2ccc(=NC(=O)c3cccs3)cc2)cc1	.	.	.	26	.	.
O=C(Nc1cc2c3c(c1)CC(=O)N3CCC2)c1ccco1	.	.	.	.	.	/
O=C(Cn1cnc2c(nnn2Cc2ccccc2F)c1=O)N1CCN(c2ccccc2)CC1	.	.	.	.	.	/
NS(=O)(=O)c1ccc(CCNC(=O)COC(=O)C2CCC2)cc1	.	.	.	.	.	/
COc1ccc(-c2csc(NC(=S)NC(=O)c3cccs3)n2)cc1Br	.	.	.	25	.	.
S=c1[nH]nc(-c2cccs2)n1/N=C/c1cn(-c2ccccc2)nc1-c1cccs1	.	.	.	.	.	/
Cc1cccc(-n2nc3c(c2NC(=O)c2ccco2)CSC3)c1C	.	.	.	44	.	73
C=CCNc1nc(C)c(CNc2c(C)cc(C)cc2C)nc1C#N	.	.	.	.	.	/
Cc1cnc(C(=O)Nc2c(-c3ccccc3)[nH][nH]c2=O)cn1	.	.	/	/	/	/
Cc1cc(-c2csc(N)n2)c(C)n1Cc1ccco1	.	23	.	31	.	.
COc1ccc(C)cc1S(=O)(=O)Nc1cccc(-c2ccc(N3CCCCCC3)nn2)c1	.	.	.	31	.	.
Cc1cc(C)c(S(=O)(=O)N2CCN(C(=O)c3ccccc3OCc3c(C)noc3C)CC2)c(C)c1	.	.	/	.	.	/
CCCCC1=CC2=CC(=O)C(C)(OC(=O)C3CCCC3)C(=O)C2=CO1 (stereo not drawn)	.	.	.	53	.	.
Cc1ccccc1-n1nc2c(c1NC(=O)c1c(-c3ccccc3Cl)noc1C)CSC2	.	.	.	63	.	.
COc1ccc(CCN2CC(C(=O)Nc3ccc(S(C)(=O)=O)cc3)CC2=O)cc1OC (stereo not drawn)	.	.	.	.	.	/
O=C(c1cccc(S(=O)(=O)Nc2ccccc2Cl)c1)N1CCN(c2ccccc2O)CC1	.	.	.	.	.	/
COc1ccccc1NS(=O)(=O)c1cc(NC(=O)Nc2ccc(Cl)cc2Cl)ccc1N1CCCCC1	.	.	.	43	.	.
O=c1cc(CN2CCN(C/C=C/c3ccccc3)CC2)c2cc(O)c(-c3ccccc3)cc2o1	.	.	.	39	.	.
Cc1cc2cc(CNC(=O)Nc3ccccc3)ccc2[nH]1	.	.	.	49	.	.

Screening results deposited in PubChem by several laboratories.
